Bioassay records: PubChem BioAssay, several laboratories
LEDGF integ inh: blockers of LEDGF/p75-dependent integrase strand transfer – biochemical, TR-FRET, high throughput, primary screen; HIV-1 integrase (with human LEDGF/p75); TR-FRET IN-LEDGF/p75 DNA integration, Eu/Cy5; inhibition, % at 3.7 µM; 370,000 compounds, 0.64% hits;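 active means inhibition above the screen-wide mean plus 3 SD, cut at about 13% in these data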;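 further: signal is the Cy5 over europium emission ratio at 671 and 618 nm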
MBD2 inh: inhibitors of MBD2 binding to methylated DNA, primary screen, biochemical, TR-FRET, DNA-binding domain, human. Methyl-CpG-binding domain protein 2 (Homo sapiens), Q9UBB5. MBD2 binding to methylated oligonucleotide. inhibition, % at 4.4 µM. 370,000 compounds, 0.31% hits. AID 686964, 2013; in the data active means inhibition above about 13%
UHRF1 MBD2 ctr: UHRF1 methylated DNA binding inhibitors, primary screen, counter-screen for MBD2 inhibitor project, biochemical, TR-FRET, human UHRF1, single concentration. E3 ubiquitin-protein ligase UHRF1 (Homo sapiens), Q96T88. AID 687016, 2013. 370,000 compounds, 0.75% hits. UHRF1 binding to methylated oligo. inhibition, % at 4.4 µM; in the data active means inhibition above about 21%;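 further: UHRF1 SRA domain binding a hemimethylated CpG hairpin DNA probe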
ATG4B inhibitor: ATG4B protease inhibitors, primary screen, biochemical, fluorescence, uHTS | Cysteine protease ATG4B (Homo sapiens), Q9Y4P1 | ATG4B cleavage of LC3-PLA2, NBD-HPC fluorescence, 1 h | inhibition, % at 8.33 µM | 340,000 compounds, 0.51% hits; in the data active means inhibition above about 40%
Target sequence (Q9Y4P1 whole entry, looked up): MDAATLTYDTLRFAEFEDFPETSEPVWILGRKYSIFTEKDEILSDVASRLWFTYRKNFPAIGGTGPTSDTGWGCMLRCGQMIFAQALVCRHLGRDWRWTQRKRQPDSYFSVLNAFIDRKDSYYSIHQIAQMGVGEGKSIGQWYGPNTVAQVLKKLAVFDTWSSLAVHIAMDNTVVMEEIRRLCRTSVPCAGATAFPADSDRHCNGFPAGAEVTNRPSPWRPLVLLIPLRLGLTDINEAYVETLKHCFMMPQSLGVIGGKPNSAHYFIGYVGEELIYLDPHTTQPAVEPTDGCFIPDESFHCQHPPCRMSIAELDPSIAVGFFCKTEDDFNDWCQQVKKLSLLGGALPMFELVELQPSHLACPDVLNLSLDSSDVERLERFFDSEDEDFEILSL
CSN inh: inhibitors of CSN-mediated cullin deneddylation, primary screen, biochemical, fluorescence polarization, uHTS; Purified CSN, SCF-Nedd8-OG deneddylation; inhibition, % at 12.5 µM; AID 651999, 2013; 360,000 compounds, 0.38% hits;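 active means pattern-corrected inhibition above about 35%, with an unprinted fluorescence ratio check between 0.5 and 1.5, limit read from the data, passing the limit was not always enough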
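Test system: purified human Csn5 enzyme expressed in HEK293T cells. Amount: 0.24 nM enzyme. Reagent: SCFSkp2-Nedd8OG substrate at 10 nM final. Schedule: 90 min incubation of compound, enzyme and substrate at room temperature. Detection: fluorescence polarization. Read-out: % inhibition of substrate cleavage by Csn5.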
rCAG RNA binder: binders of r(CAG) RNA repeats, primary screen, biochemical, fluorescence. 370,000 compounds, 1.3% hits. inhibition, % at 3 µM. r(CAG) RNA repeat, TO-PRO-1 dye displacement fluorescence;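 active means inhibition above the plate cutoff, the mean of all test compounds on that plate plus 3 SD, cut at about 35% in these data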;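 further: higher means more dye released from RNA so lower well fluorescence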
Numbers stand for hits; n = inactive; x = no result shown. The list is not random: actives were taken first. Their share in the collection is about 3.1%.

SMILES | LEDGF integ inh | MBD2 inh | UHRF1 MBD2 ctr | ATG4B inhibitor | CSN inh | rCAG RNA binder
O=C(Nc1nnc(CCN2CCCCC2)s1)c1ccccc1 | n | n | n | n | n | n
C=CC(=C)CC(NC)c1ccccc1 (stereo unspecified) | x | x | x | n | 47 | x
Cc1cccc(N2C(S)=C(C#N)C(=O)NC23CCCCC3)c1 | n | n | n | n | n | n
O=S(=O)(Nc1nnc(-c2ccccc2)s1)c1ccc(Cl)cc1 | n | n | n | n | n | 74
CCCOc1cccc(C(=O)NCCNC(=O)c2ccccn2)c1 | n | n | n | n | n | n
COc1ccc(S[C@]2(C(=O)N3CCN(C(C)=O)CC3)CC(=O)N(C(=O)Nc3ccc(C)c(Cl)c3)[C@@H]2c2ccc(OC)cc2)cc1 | n | n | n | x | x | n
COC(=O)[C@H]1C[C@@]2(C)c3ccccc3N(S(=O)(=O)c3ccccc3)[C@H]2N1 | n | n | n | x | x | n
C=C(C)/C=C1/C(Cc2ccccc2)N(CC2CC2)C(=N)N1C(=O)OCc1ccccc1 (stereo unspecified) | n | n | n | x | x | n
N#CCN(C(=O)COC(=O)CCCNC(=O)c1ccc(Cl)cc1)c1ccccc1 | n | n | 50 | n | n | n
O=C(Nc1ccc(-c2ccc3nncn3n2)cc1)c1ccc(Br)o1 | n | n | n | n | 64 | n
C[C@H](NC(=O)OCc1ccccc1)P(=O)(O)O | n | n | n | x | x | n
CSc1nsc(/C=C/Nc2ccc(C(=O)O)cc2)c1C#N | n | n | n | n | n | 46
COc1ccc(CN(CCN2CCOCC2)C(=O)c2cccc(F)c2F)cc1OC | n | n | n | x | x | n
CCCCC(=O)Nc1nc(C)c(-c2csc(Nc3cc(OC)ccc3OC)n2)s1 | n | n | n | n | n | n
CC(C)CN1C(=O)C[C@@]2(C(=O)N(C)c3ccc(NC(=O)C(C)(C)C)cc32)C1c1ccccc1 (stereo partly specified) | n | n | n | x | x | n
COc1ccccc1-c1nnc(SCC(=O)NCc2c(C)c(Cl)cc(C(C)C)c2O)o1 | n | n | 43 | n | n | n
CN(C(=O)c1cccc(C#N)c1)c1nnc(-c2ccccn2)s1 | n | n | 21.7 | n | n | n
O=C(O)c1ccccc1-c1ccc(/C=c2\sc3nc4cc(Br)cnc4n3c2=O)o1 | x | x | x | n | 186 | x
Cc1cc(C)n2nc(-c3ccccc3)cc2n1 | n | n | n | n | n | n
COc1ccc(C=O)cc1CSc1ccccn1 | n | n | n | n | n | n
Cc1ccc(NC(=O)c2cc(NC(=O)C3CC=CCC3C(=O)O)ccc2N2CCOCC2)cc1Cl (stereo unspecified) | n | n | n | n | n | 34.6
CC(C)(C)c1ccc(-c2nnc(SCC(=O)Nc3ccc4cn[nH]c4c3)n2-c2ccc(Cl)cc2)cc1 | n | n | n | x | x | n
Cc1ccccc1N(CC(=O)N1CCN(Cc2ccccc2)CC1)S(C)(=O)=O | n | n | 21 | x | n | n
CCCC#Cc1cnc2c(c1)C(=O)N([C@H](C)CO)C[C@H](C)[C@@H](CN(C)C(=O)CCN1CCCCC1)O2 | n | n | 24 | x | n | n
CC(=O)N1CCCN(C(=O)CCn2nnc3ccccc32)CC1 | n | n | 90.9 | x | x | n
SMILES | LEDGF integ inh | MBD2 inh | UHRF1 MBD2 ctr | ATG4B inhibitor | CSN inh | rCAG RNA binder
O=C(CN1C(=O)S/C(=C/c2cccs2)C1=O)N1CCCC1 | n | n | n | n | n | n
O=C(CN1C(=O)N/C(=C\c2ccccc2OCc2ccc(C(=O)O)cc2)C1=O)Nc1ccccc1F | n | n | n | n | n | 47
O=C(O)c1ccc2c(c1)C(=O)N(c1cccc(C(=O)/C=C/c3ccccc3)c1)C2=O | n | n | n | n | 45 | n
C/C(=N\NS(=O)(=O)c1ccc(C)cc1)c1cccs1 | n | n | n | n | n | n
Cc1cc(C)nc(SCC(=O)Nc2nc(-c3ccccc3)c(-c3ccccc3)o2)n1 | n | n | n | n | n | n
CCC(C(=O)OCc1csc(CC(=O)Nc2ccccc2C)n1)c1ccccc1 (stereo unspecified) | n | n | n | n | n | n
Nc1c(C(=O)c2ccccc2)oc2ccccc12 | n | n | n | n | n | n
COC(=O)c1c(C)[nH]c(O)c1C=Nc1ccc(Oc2ccccc2)cc1 | n | n | n | n | 89.6 | n
O=C(COc1ccc([N+](=O)[O-])cc1)Nc1cc(S(=O)(=O)N2CCCCC2)ccc1N1CCCCC1 | n | n | 22 | n | n | n
COC(=O)[C@]12C[C@H](CC(=O)N3CCOCC3)C(=O)N(Cc3ccc4c(c3)OCO4)C1=C[C@H](C(C)C)O[C@@H]2C1CC1 | n | n | n | x | x | n
CN1c2ccsc2C(O)=C(C(=S)Nc2ccc(F)c(Cl)c2)S1(=O)=O | n | n | n | n | n | 67
O=C(O)c1ccc(-c2ccccc2)[nH]c1=O | n | n | n | n | n | n
Cc1cc(CN2CCCC(CO)(Cc3cccc(Cl)c3)C2)n[nH]1 (stereo unspecified) | n | n | 24 | n | n | n
COc1ccc(NC(=O)NC2CCN(S(=O)(=O)c3ccc(F)cc3)CC2)cc1OC | n | n | n | x | x | n
C[C@@H]1/C=C/CC(=O)N[C@H](c2ccc3ccccc3c2)[C@H](C)/C=C/CC(=O)N[C@@H]1c1ccc2ccccc2c1 | n | n | n | x | x | n
Cc1ccc(CN2C(=O)N/C(=C\c3cccn3-c3cccc(C(=O)O)c3)C2=O)cc1 | n | n | n | n | n | 47
COc1ccc(C=NOCC(=O)OCC(=O)Nc2ccc(OC)cc2)cc1 | n | n | 29 | n | n | n
COc1cccc(NC(=O)c2cccc(C)c2[N+](=O)[O-])c1 | n | n | 62 | n | n | n
Cn1c(SCCc2ccccc2)nnc1-c1ccco1 | n | n | n | x | x | n
CCOc1ccc2ccccc2c1CNCCc1ccc(S(N)(=O)=O)cc1 | n | n | 45 | n | n | n
CC(C)c1ccc(S(=O)(=O)N2CCN(CCC(=O)Nc3ccc(N(C)C)cc3)CC2)cc1 | n | 15 | 23 | n | n | n
CN(Cc1ccccc1)C(=O)OCc1cn(Cc2ccc(F)cc2)nn1 | n | n | n | x | x | n
CN1CCc2c(sc3nc(SCC(N)=O)n(-c4ccc(Cl)cc4)c(=O)c23)C1 | n | n | n | n | n | n
CC1CCC2(CCC(=O)N2C[C@@H](O)c2ccccc2)CC1 (stereo partly specified) | n | n | n | x | x | x
COC(=O)[C@]12C[C@H](CC(=O)N3CCN(C(=O)C4CC4)CC3)C(=O)N(CCc3ccc(OC)c(OC)c3)C1=C[C@H](C(C)C)O[C@@H]2C1CC1 | n | n | n | x | x | n
